ChEMBL document CHEMBL4732237, “Discovery of 4-alkoxy-2-aryl-6,7-dimethoxyquinolines as a new class of topoisomerase I inhibitors endowed with potent in vitro anticancer activity” (2021)

What was measured:
PC-3 = assay: Growth inhibition of human PC-3 cells incubated for 48 hrs by sulforhodamine B assay; assay type: functional
In short: (§1)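 NCI five-dose screen (0.01–100 µM; five concentrations plus control). Cells grown in RPMI 1640/5% FBS/2 mM L-glutamine and preincubated 24 h, with time-zero plates TCA-fixed. Drug exposure 48 h at 37 °C, followed by SRB protein staining and reading at 515 nm. GI50 is the concentration at [(Ti-Tz)/(C-Tz)]×100 = 50.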

ACHN = assay: Growth inhibition of human ACHN cells incubated for 48 hrs by sulforhodamine B assay; assay type: functional
In short: (§2)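 NCI five-dose screen covering 0.01–100 µM, prepared as 10-fold or ½-log dilutions from DMSO stock. Cells in RPMI 1640 with 5% FBS were exposed for 48 h at 37 °C after 24 h preincubation. Adherent cells were fixed with TCA (final 10%) and suspension cells were settled before fixing. Stain was SRB, read at 515 nm. GI50 = 50% reduction in net protein increase versus control, with Tz taken at drug addition.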

Hs-578T = assay: Growth inhibition of human HS-578T cells incubated for 48 hrs by sulforhodamine B assay; assay type: functional; in short: as §2
U-251 = assay: Growth inhibition of human U-251 cells incubated for 48 hrs by sulforhodamine B assay; assay type: functional
In short: (§3)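 NCI five-dose assay, with drug stocks in DMSO diluted in medium to five concentrations (10-fold or ½-log series). Cells in RPMI 1640/5% FBS were pre-incubated 24 h, and time-zero plates were TCA-fixed at drug addition. After 48 h at 37 °C, cells were TCA-fixed, SRB-stained and read at 515 nm. GI50 is from [(Ti-Tz)/(C-Tz)]×100 = 50, TGI from Ti = Tz, and LC50 from [(Ti-Tz)/Tz]×100 = -50.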

SNB-75 = assay: Growth inhibition of human SNB-75 cells incubated for 48 hrs by sulforhodamine B assay; assay type: functional; in short: as §1
CCRF-CEM = assay: Growth inhibition of human CCRF-CEM cells incubated for 48 hrs by sulforhodamine B assay; assay type: functional; in short: as §2
HOP-62 = assay: Growth inhibition of human HOP-62 cells incubated for 48 hrs by sulforhodamine B assay; assay type: functional; in short: as §2
NCI-H522 = assay: Growth inhibition of human NCI-H522 cells incubated for 48 hrs by sulforhodamine B assay; assay type: functional; in short: as §1
LOX IMVI = assay: Growth inhibition of human LOX IMVI cells incubated for 48 hrs by sulforhodamine B assay; assay type: functional; in short: as §2
SK-OV-3 = assay: Growth inhibition of human SK-OV-3 cells incubated for 48 hrs by sulforhodamine B assay; assay type: functional; in short: as §1
MCF7 = assay: Growth inhibition of human MCF7 cells incubated for 48 hrs by sulforhodamine B assay; assay type: functional; in short: as §2
SN12C = assay: Growth inhibition of human SN12C cells incubated for 48 hrs by sulforhodamine B assay; assay type: functional; in short: as §1
MDA-MB-468 = assay: Growth inhibition of human MDA-MB-468 cells incubated for 48 hrs by sulforhodamine B assay; assay type: functional; in short: as §2
TK-10 = assay: Growth inhibition of human TK-10 cells incubated for 48 hrs by sulforhodamine B assay; assay type: functional; in short: as §3
HOP-92 = assay: Growth inhibition of human HOP-92 cells incubated for 48 hrs by sulforhodamine B assay; assay type: functional; in short: as §2
NCI-H322M = assay: Growth inhibition of human NCI-H322M cells incubated for 48 hrs by sulforhodamine B assay; assay type: functional; in short: as §1
K562 = assay: Growth inhibition of human K562 cells incubated for 48 hrs by sulforhodamine B assay; assay type: functional; in short: as §2
SK-MEL-5 = assay: Growth inhibition of human SK-MEL-5 cells incubated for 48 hrs by sulforhodamine B assay; assay type: functional; in short: as §1
[1] = biological target: T1, DNA topoisomerase 1 (Homo sapiens) (UniProt P11387); assay: Inhibition of recombinant human TOPO1 assessed as TOP1-DNA cleavage complexes at 1 uM using 3'-[32-P]-117 labeled bp DNA as substrate incubated for 30 mins by SDS-PAGE analysis relative to control
T1 sequence (whole entry): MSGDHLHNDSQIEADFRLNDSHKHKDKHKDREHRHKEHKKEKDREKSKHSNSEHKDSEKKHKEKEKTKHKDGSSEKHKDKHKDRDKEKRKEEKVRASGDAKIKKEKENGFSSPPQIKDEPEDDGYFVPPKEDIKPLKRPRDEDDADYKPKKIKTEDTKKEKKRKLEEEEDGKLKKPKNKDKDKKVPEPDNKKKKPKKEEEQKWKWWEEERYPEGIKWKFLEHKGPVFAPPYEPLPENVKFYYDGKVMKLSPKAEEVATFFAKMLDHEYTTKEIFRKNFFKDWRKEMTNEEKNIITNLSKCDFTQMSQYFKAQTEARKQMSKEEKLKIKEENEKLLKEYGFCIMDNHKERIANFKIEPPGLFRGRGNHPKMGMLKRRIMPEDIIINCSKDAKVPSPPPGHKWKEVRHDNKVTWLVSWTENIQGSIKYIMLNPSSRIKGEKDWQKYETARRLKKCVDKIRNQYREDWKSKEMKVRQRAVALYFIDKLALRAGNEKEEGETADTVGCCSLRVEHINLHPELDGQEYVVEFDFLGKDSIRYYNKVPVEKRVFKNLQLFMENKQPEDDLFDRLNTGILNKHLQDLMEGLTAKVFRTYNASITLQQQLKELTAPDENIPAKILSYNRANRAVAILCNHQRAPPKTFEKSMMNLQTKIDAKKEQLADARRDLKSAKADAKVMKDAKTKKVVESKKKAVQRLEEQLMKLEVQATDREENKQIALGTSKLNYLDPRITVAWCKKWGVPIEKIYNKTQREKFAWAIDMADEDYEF

NCI-H460 = assay: Growth inhibition of human NCI-H460 cells incubated for 48 hrs by sulforhodamine B assay; assay type: functional; in short: as §1
T47D = assay: Growth inhibition of human T47D cells incubated for 48 hrs by sulforhodamine B assay; assay type: functional; in short: as §3
UACC-62 = assay: Growth inhibition of human UACC-62 cells incubated for 48 hrs by sulforhodamine B assay; assay type: functional; in short: as §3
IGROV-1 = assay: Growth inhibition of human IGROV-1 cells incubated for 48 hrs by sulforhodamine B assay; assay type: functional; in short: as §2
EKVX = assay: Growth inhibition of human EKVX cells incubated for 48 hrs by sulforhodamine B assay; assay type: functional; in short: as §2
CAKI-1 = assay: Growth inhibition of human CAKI-1 cells incubated for 48 hrs by sulforhodamine B assay; assay type: functional; in short: as §2
SF-539 = assay: Growth inhibition of human SF-539 cells incubated for 48 hrs by sulforhodamine B assay; assay type: functional; in short: as §1
SF-295 = assay: Growth inhibition of human SF-295 cells incubated for 48 hrs by sulforhodamine B assay; assay type: functional; in short: as §1
SW-620 = assay: Growth inhibition of human SW-620 cells incubated for 48 hrs by sulforhodamine B assay; assay type: functional; in short: as §3
SNB-19 = assay: Growth inhibition of human SNB-19 cells incubated for 48 hrs by sulforhodamine B assay; assay type: functional; in short: as §1
A498 = assay: Growth inhibition of human A498 cells incubated for 48 hrs by sulforhodamine B assay; assay type: functional; in short: as §3
SK-MEL-28 = assay: Growth inhibition of human SK-MEL-28 cells incubated for 48 hrs by sulforhodamine B assay; assay type: functional; in short: as §1
BT-549 = assay: Growth inhibition of human BT-549 cells incubated for 48 hrs by sulforhodamine B assay; assay type: functional; in short: as §2

Row | SMILES | GI50 (PC-3) [nM] | GI50 (ACHN) [nM] | GI50 (Hs-578T) [nM] | GI50 (U-251) [nM] | GI50 (SNB-75) [nM] | GI50 (CCRF-CEM) [nM] | GI50 (HOP-62) [nM] | GI50 (NCI-H522) [nM] | GI50 (LOX IMVI) [nM] | TGI (LOX IMVI) [nM] | GI50 (SK-OV-3) [nM] | GI50 (MCF7) [nM] | GI50 (SN12C) [nM] | GI50 (MDA-MB-468) [nM] | GI50 (TK-10) [nM] | GI50 (HOP-92) [nM] | GI50 (NCI-H322M) [nM] | GI50 (K562) [nM] | GI50 (SK-MEL-5) [nM] | inhibition [1] [%] | other results
1 | COc1cc2nc(-c3ccc(Cl)cc3)cc(OCCCN3CCCC3)c2cc1OC | 1760 | 1930 | 1890 | 1790 | 1730 | 2140 | 1380 | 2360 | 191 | 446 | 2420 | 1330 | 914 | 1280 | 2330 | 850 | 3360 | 1060 | 961 | 20 | GI50 (NCI-H460): 823 nM; GI50 (T47D): 1020 nM; GI50 (UACC-62): 2030 nM; GI50 (IGROV-1): 881 nM; GI50 (EKVX): 1210 nM; GI50 (CAKI-1): 303 nM; GI50 (SF-539): 2440 nM; GI50 (SF-295): 1220 nM; GI50 (SW-620): 3120 nM; GI50 (SNB-19): 3140 nM; GI50 (A498): 2190 nM; GI50 (SK-MEL-28): 1480 nM; GI50 (BT-549): 1770 nM
2 | COc1cc2nc(-c3ccc(Cl)cc3)cc(OCCCN3CCC(O)CC3)c2cc1OC | 2020 | 2430 | 1910 | 2810 | 1760 | 2650 | 1980 | 2190 | 227 | 589 | 3170 | 1600 | 1260 | 1560 | 2140 | 1250 | 3220 | 1630 | 1270 | 20 | GI50 (NCI-H460): 955 nM; GI50 (T47D): 2260 nM; GI50 (UACC-62): 1900 nM; GI50 (IGROV-1): 923 nM; GI50 (EKVX): 1330 nM; GI50 (CAKI-1): 416 nM; GI50 (SF-539): 2280 nM; GI50 (SF-295): 1660 nM; GI50 (SW-620): 3050 nM; GI50 (SNB-19): 3190 nM; GI50 (A498): 1520 nM; GI50 (SK-MEL-28): 1490 nM; GI50 (BT-549): 2790 nM
3 | COc1cc2nc(-c3ccc(C(F)(F)F)cc3)cc(OCCCN3CCCC3)c2cc1OC | 1070 | 812 | 1740 | 1050 | 1850 | 1080 | 1030 | 1740 | 116 | 275 | 2550 | 976 | 673 | 885 | 3240 | 460 | 6770 | 475 | 247 | 0 | TGI (SK-MEL-5): 645 nM; GI50 (NCI-H460): 528 nM; GI50 (T47D): 472 nM; GI50 (UACC-62): 1380 nM; GI50 (IGROV-1): 592 nM; GI50 (EKVX): 982 nM; GI50 (CAKI-1): 188 nM; GI50 (SF-539): 1870 nM; GI50 (SF-295): 328 nM; GI50 (SW-620): 1620 nM; GI50 (SNB-19): 2770 nM; GI50 (A498): 1580 nM; GI50 (SK-MEL-28): 1200 nM; GI50 (BT-549): 1990 nM
4 | COc1cc2nc(-c3ccc(C(F)(F)F)cc3)cc(OCCCN3CCC(O)CC3)c2cc1OC | 3660 | 3180 | 3750 | 2120 | 2580 | 3260 | 1800 | 4150 | 190 | 447 | 10600 | 2570 | 1440 | 1630 | 11500 | 1680 | 10200 | 1790 | 1430 | 0 | GI50 (NCI-H460): 835 nM; GI50 (T47D): 2970 nM; GI50 (UACC-62): 2610 nM; GI50 (IGROV-1): 900 nM; GI50 (EKVX): 1030 nM; GI50 (CAKI-1): 376 nM; GI50 (SF-539): 5750 nM; GI50 (SF-295): 1610 nM; GI50 (SW-620): 3530 nM; GI50 (SNB-19): 10500 nM; GI50 (A498): 2370 nM; GI50 (SK-MEL-28): 2380 nM; GI50 (BT-549): 6590 nM
